One block for each compound: values may come before it. *1 amine or outer side, *2 acyl side, *3 side chain or, on linkers, in order; H or OH if unused. Where a SMILES comes first, the peptide text is derived from it. Bridges are numbered along the chain shown (N, C = ends). [ ]: non-standard residue; d: D form. The star is where a group is joined. Staurosporine = CO[C@@H]1[C@H](N(C)*)C[C@H]2O[C@]1(C)n1c3ccccc3c3c4c(c5c6ccccc6n2c5c31)C(=O)NC4; Suc = O=C(CCC(=O)[*:2])[*:1]; Dap = NC[C@H](N)C(=O)O; βAla = NCCC(=O)O
Experiments:
[1] = molecular target: T1, Serine/threonine-protein kinase STK11 (Homo sapiens) (UniProt Q15831); assay: Binding affinity to human LKB1 at 500 nM by cell-based competition binding assay relative to control in presence of DTT
T1 sequence (whole entry): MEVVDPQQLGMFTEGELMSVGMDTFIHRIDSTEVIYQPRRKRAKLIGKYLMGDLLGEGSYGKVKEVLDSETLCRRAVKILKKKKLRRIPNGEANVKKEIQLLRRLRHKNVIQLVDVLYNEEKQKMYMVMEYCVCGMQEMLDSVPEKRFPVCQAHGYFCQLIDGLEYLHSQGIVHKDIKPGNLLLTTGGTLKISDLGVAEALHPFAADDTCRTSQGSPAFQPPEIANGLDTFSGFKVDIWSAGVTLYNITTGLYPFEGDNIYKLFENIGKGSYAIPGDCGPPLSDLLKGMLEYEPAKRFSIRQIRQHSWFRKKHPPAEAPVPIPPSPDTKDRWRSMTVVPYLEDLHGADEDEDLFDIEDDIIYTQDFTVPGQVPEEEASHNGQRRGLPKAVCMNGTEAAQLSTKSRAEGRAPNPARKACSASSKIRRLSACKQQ
Method in brief: (§1)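 Competition binding screen (Ambit) across a panel of 90 kinases, scoring test ligand displacement of each kinase's binding relative to control. The screen ran under reducing conditions with 7.5 mM DTT.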

[2] = molecular target: T2, Serine/threonine-protein kinase Chk1 (Homo sapiens) (UniProt O14757); assay: Ratio of compound to staurosporine binding affinity to CHK1 in presence of DTT
T2 sequence (whole entry): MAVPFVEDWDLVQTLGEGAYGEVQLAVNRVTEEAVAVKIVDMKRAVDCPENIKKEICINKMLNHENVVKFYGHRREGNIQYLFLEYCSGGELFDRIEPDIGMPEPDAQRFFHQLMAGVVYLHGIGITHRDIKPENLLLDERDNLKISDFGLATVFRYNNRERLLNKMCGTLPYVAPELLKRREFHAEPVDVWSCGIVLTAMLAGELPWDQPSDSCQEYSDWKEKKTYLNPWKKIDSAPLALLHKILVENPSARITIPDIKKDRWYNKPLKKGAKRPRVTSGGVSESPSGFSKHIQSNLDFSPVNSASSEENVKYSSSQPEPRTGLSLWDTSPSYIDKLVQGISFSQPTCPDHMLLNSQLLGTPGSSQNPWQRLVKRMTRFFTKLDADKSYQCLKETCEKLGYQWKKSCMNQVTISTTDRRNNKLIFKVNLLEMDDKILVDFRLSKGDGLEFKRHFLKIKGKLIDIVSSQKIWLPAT

[3] = molecular target: MAP kinase-interacting serine/threonine-protein kinase 1 (Homo sapiens) (UniProt Q9BUB5); assay: Binding affinity to human MKNK1 at 200 nM by cell-based competition binding assay relative to control in presence of DTT
[4] = molecular target: Receptor tyrosine-protein kinase erbB-4 (Homo sapiens) (UniProt Q15303); assay: Binding affinity to human ERBB4 at 200 nM by cell-based competition binding assay relative to control in presence of DTT
Method in brief: (§2)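 Commercial (Ambit) competitive kinase-binding panel of 90 kinases measured the binding profile. Run under reducing conditions of 7.5 mM DTT. Binding is expressed relative to control.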

[5] = molecular target: cAMP-dependent protein kinase catalytic subunit alpha (Homo sapiens) (UniProt P17612); assay: Binding affinity to human PKACalpha at 200 nM by cell-based competition binding assay relative to control in presence of DTT
[6] = molecular target: Casein kinase I isoform delta (Homo sapiens) (UniProt P48730); assay: Binding affinity to human CSNK1D at 200 nM by cell-based competition binding assay relative to control in presence of DTT; method in brief: as §2
[7] = molecular target: T3, Bone morphogenetic protein receptor type-2 (Homo sapiens) (UniProt Q13873); assay: Binding affinity to human BMPR2 at 50 nM by cell-based competition binding assay relative to control in presence of DTT
T3 sequence (whole entry): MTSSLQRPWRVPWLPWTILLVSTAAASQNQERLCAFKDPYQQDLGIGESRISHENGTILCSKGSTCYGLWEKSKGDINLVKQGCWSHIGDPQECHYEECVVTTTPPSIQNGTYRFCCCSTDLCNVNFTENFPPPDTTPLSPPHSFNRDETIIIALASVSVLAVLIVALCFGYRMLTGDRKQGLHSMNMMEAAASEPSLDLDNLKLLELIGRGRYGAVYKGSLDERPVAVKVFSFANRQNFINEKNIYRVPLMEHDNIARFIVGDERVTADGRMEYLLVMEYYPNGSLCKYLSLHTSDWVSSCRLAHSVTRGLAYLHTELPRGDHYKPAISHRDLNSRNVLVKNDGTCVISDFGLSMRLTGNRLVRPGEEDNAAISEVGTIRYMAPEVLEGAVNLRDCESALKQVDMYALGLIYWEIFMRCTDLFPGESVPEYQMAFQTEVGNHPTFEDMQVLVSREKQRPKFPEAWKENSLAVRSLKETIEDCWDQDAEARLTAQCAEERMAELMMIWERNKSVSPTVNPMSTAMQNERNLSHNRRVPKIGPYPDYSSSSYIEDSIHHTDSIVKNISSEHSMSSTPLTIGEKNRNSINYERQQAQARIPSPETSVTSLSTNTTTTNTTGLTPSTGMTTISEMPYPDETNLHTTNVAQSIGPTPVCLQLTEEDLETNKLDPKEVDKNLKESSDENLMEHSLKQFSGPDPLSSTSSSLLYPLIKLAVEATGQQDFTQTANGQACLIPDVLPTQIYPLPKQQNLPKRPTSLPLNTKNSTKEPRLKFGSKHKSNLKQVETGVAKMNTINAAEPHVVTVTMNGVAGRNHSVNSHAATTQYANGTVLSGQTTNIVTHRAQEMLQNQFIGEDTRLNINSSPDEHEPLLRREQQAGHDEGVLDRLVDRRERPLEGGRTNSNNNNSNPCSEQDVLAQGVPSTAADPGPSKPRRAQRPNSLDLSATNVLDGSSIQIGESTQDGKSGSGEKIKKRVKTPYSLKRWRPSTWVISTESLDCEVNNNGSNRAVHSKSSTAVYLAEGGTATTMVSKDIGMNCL
Method in brief: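 Kinase binding profiling ran on a commercial (Ambit) competitive binding screen against a panel of 90 kinases. The screen used reducing conditions with 7.5 mM DTT. To withstand the DTT, the bivalent ligand was tested as its amide isostere, with the disulfide replaced. A staurosporine derivative carrying a 3 β-alanine linker was run as the reference compound.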

[8] = tested on: Epidermal growth factor receptor (Homo sapiens), P00533 [L858R]; assay: Binding affinity to human EGFR L858R mutant at 50 nM by cell-based competition binding assay relative to control in presence of DTT; method in brief: as §2
[9] = molecular target: Mitogen-activated protein kinase 9 (Homo sapiens) (UniProt P45984); assay: Binding affinity to human JNK2 at 50 nM by cell-based competition binding assay relative to control in presence of DTT; method in brief: as §1
[10] = molecular target: Cyclin-dependent kinase 9 (Homo sapiens) (UniProt P50750); assay: Binding affinity to human CDK9 at 50 nM by cell-based competition binding assay relative to control in presence of DTT; method in brief: as §2
Sequence of Cyclin-dependent kinase 9 (Homo sapiens) (P50750 whole entry): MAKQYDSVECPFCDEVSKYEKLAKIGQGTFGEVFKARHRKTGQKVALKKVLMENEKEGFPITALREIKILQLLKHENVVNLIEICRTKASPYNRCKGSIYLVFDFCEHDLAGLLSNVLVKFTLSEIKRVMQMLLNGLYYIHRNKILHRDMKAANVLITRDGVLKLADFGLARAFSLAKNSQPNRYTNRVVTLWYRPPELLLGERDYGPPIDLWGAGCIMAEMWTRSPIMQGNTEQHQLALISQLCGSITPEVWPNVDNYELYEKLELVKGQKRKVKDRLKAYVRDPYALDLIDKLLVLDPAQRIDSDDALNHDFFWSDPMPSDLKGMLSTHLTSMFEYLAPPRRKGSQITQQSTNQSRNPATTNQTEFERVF

Sequence of Mitogen-activated protein kinase 9 (Homo sapiens) (P45984 whole entry, looked up): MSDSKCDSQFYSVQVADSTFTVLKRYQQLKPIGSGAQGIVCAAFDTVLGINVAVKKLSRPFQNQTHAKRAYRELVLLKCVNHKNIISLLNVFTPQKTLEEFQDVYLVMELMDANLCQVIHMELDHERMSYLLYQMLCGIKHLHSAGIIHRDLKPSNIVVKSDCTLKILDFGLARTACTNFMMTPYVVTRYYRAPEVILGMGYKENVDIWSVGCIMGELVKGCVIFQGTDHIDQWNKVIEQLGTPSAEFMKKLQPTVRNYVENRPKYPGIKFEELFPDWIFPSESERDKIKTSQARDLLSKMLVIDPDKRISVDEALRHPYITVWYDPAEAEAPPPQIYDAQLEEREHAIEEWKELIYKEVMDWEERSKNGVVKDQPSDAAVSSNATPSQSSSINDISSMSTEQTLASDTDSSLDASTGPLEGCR
Sequence of Receptor tyrosine-protein kinase erbB-4 (Homo sapiens) (Q15303 whole entry): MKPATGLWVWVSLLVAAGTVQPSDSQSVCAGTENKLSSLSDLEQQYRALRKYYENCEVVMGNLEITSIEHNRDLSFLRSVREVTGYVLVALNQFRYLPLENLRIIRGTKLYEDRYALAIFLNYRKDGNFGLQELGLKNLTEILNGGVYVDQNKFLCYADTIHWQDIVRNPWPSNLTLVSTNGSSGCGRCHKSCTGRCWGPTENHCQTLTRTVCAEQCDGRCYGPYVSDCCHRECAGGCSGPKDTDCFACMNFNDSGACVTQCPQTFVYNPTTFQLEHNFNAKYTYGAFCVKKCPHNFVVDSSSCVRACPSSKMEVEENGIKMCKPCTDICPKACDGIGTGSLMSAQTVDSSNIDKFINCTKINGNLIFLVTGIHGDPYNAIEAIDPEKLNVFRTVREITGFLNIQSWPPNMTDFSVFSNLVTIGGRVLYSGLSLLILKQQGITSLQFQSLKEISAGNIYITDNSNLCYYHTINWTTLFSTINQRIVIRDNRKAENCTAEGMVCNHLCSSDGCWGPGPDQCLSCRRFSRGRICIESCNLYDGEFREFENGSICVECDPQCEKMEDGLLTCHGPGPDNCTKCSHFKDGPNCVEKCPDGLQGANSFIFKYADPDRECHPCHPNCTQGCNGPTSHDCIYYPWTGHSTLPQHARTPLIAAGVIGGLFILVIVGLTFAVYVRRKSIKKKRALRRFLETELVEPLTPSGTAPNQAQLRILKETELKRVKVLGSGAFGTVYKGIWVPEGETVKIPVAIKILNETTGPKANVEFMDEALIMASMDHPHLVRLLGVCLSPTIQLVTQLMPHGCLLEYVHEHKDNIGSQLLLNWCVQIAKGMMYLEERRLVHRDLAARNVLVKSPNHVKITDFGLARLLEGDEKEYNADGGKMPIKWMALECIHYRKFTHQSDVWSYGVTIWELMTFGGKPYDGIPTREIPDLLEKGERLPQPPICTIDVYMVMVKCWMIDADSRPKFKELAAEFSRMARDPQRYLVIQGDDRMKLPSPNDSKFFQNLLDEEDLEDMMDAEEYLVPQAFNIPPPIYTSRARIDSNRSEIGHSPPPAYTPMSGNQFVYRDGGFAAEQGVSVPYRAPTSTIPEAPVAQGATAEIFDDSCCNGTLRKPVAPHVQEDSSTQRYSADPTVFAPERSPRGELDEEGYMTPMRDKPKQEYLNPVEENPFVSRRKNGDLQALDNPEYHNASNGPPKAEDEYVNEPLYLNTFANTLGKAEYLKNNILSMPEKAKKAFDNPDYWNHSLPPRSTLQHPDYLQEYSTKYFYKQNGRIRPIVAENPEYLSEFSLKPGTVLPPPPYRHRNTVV
Sequence of MAP kinase-interacting serine/threonine-protein kinase 1 (Homo sapiens) (Q9BUB5 whole entry, looked up): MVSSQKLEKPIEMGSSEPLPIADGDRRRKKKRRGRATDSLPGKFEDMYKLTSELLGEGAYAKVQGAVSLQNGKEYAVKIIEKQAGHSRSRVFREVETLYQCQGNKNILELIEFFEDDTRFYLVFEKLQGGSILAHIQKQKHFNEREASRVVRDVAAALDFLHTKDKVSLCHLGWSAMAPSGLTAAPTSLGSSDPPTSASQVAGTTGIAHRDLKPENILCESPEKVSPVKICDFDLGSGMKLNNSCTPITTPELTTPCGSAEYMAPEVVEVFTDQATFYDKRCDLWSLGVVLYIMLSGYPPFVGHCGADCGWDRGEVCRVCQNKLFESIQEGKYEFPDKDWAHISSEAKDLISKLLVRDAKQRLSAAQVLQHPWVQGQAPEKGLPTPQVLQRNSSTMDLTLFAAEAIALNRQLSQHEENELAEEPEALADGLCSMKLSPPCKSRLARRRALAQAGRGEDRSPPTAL
Sequence of Casein kinase I isoform delta (Homo sapiens) (P48730 whole entry, looked up, canonical isoform): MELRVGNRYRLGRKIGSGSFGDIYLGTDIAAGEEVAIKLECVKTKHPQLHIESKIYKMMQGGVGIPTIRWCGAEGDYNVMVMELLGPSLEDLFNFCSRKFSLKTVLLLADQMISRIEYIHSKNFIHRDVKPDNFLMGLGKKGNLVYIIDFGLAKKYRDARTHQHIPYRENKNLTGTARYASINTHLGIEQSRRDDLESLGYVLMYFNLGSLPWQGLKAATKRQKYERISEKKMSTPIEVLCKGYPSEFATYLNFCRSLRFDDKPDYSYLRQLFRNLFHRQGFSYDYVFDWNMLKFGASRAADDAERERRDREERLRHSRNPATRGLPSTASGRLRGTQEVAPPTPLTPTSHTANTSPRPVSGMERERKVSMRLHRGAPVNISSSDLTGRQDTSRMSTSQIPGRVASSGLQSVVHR

- Activity [1]: 41%
- Selectivity ratio [2]: 84
Structure (SMILES): CO[C@@H]1[C@H](N(C)C(=O)CCC(=O)NCCC(=O)NCCC(=O)NCCC(N)=O)C[C@H]2O[C@]1(C)n1c3ccccc3c3c4c(c5c6ccccc6n2c5c31)C(=O)NC4

- Activity [3]: 96%
- Activity [4]: 100%
- Activity [5]: 19%
- Activity [6]: 100%
Structure (SMILES): CO[C@@H]1[C@H](N(C)C(=O)CCC(=O)NCCC(=O)NCCC(=O)NCCC(=O)NCCC(=O)NCCC(=O)NCCC(=O)NCCC(=O)N[C@H]2CSSC[C@@H](C(=O)NCC(N)=O)NC(=O)CNC(=O)[C@H](Cc3ccccc3)NC(=O)[C@H](C(C)C)NC(=O)[C@H](CCCNC(=N)N)NC(=O)[C@H](Cc3ccccc3)NC(=O)[C@H](C(C)C)NC2=O)C[C@H]2O[C@]1(C)n1c3ccccc3c3c4c(c5c6ccccc6n2c5c31)C(=O)NC4 ({Staurosporine-Suc-βAla-βAla-βAla-βAla-βAla-βAla-βAla}-CVFRVFGCG-NH2; disulfide 1-8)

- Activity [7]: 99%
- Activity [8]: 100%
- Activity [9]: 88%
- Activity [10]: 99%
Structure (SMILES): CO[C@@H]1[C@H](N(C)C(=O)CCC(=O)NCCC(=O)NCCC(=O)NCCC(=O)NCCC(=O)NCCC(=O)NCCC(=O)NCCC(=O)N[C@H]2CNC(=O)C[C@@H](C(N)=O)NC(=O)CNC(=O)[C@H](Cc3ccccc3)NC(=O)[C@H](C(C)C)NC(=O)[C@H](CCCNC(=N)N)NC(=O)[C@H](Cc3ccccc3)NC(=O)[C@H](C(C)C)NC2=O)C[C@H]2O[C@]1(C)n1c3ccccc3c3c4c(c5c6ccccc6n2c5c31)C(=O)NC4 ({Staurosporine-Suc-βAla-βAla-βAla-βAla-βAla-βAla-βAla}-[Dap]VFRVFGD-NH2; lactam 1-8)

Source: ChEMBL document CHEMBL1152541, “Staurosporine tethered peptide ligands that target cAMP-dependent protein kinase (PKA): optimization and selectivity profiling” (Bioorg Med Chem, 2009)
